Series [1] relates to Jurkat cells. Briefly: IL-2 ELISA assay in PMA/PHA stimulated Jurkat cells. The class given is cell-based, human. To be noted: for IL-2 secretion: PMA/PHA stimulated Jurkat cells. In short, it runs like this: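 Jurkat cells were kept in RPMI 1640 with L-glutamine and 10% FBS at 37°C, 5% CO2, about 10^6 cells/ml. […] After 15 min, a PHA (25 μg/mL)/PMA (1.25 μg/ml) mixture in PBS:DMSO (80:1) was added and cells were incubated 24 h at 37°C. Supernatant IL-2 was measured by human IL-2 ELISA.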
(ELISA stands for enzyme-linked immunosorbent assay.)

In series [2] the test system is Jurkat cells. Briefly: Intracellular calcium assay. Type of series: cell-based, human. For orientation: Calcium flux is commonly read through the fluorescence of an indicator in the cells.
The subject of series [3] is Balb/c mice. Kind of series: Rotarod assay. Type of series: in vivo, mouse. The following applies: 10 minutes after injection, 15 rpm. (In general: The rotarod test checks motor coordination on a turning rod.)
A short description of series [4]: Blood concentration under repeated dosing / osmotic minipump in Ova S/C mice. The class given is in vivo, Balb/c mice. The gist of the method: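 Ova-sensitized/challenged Balb/c mice received test compound by surgically implanted osmotic minipump at 20 mg/kg/day for 7 days, or by two i.p. injections daily over the 5-day challenge period. Blood concentration was taken on the day of airway hyper-responsiveness measurement (day 28).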

A short description of series [5]: Metabolic stability in mouse liver microsomes. Type of series: in vitro ADME.
Series [6] has as its system Ova S/C Balb/c mice. Briefly: Airway hyper-responsiveness to methacholine. The class given is in vivo, mouse. In short, it runs like this: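 Male Balb/c mice were sensitized i.p. with 2 mg/kg/d ovalbumin in 2 mg alum on days 0, 7 and 14, then challenged intranasally with 1 mg/kg/d ovalbumin on days 23–27. Dosing was by i.p. injection 40 min before testing, or twice daily during challenge. The dexamethasone control was 4 mg/kg i.p. daily for 8 days. sRaw was measured versus aerosolized methacholine (mg/ml) in conscious mice (4-7/group, mean ± SEM).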

In series [7] the test system is Ova S/C Balb/c mice. Kind of series: Mucin volume density. Type of series: in vivo, mouse. In short, it runs like this:
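Ova-sensitized/challenged Balb/c mice were dosed as single 20 mg/kg i.p. 40 min before analysis, twice-daily 20 mg/kg i.p. for 5 days, osmotic pump 20 mg/kg/day for 7 days, or dexamethasone 4 mg/kg daily for 8 days. Formalin-perfused lungs were cut into 5 μm paraffin sections and stained with periodic acid fluorescent Schiff. Mucin area in axial-bronchus epithelium per basement-membrane length was normalized to control and Ova groups (5-7 mice/group).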

Series [8] concerns guinea pig tracheal rings. Briefly: Guinea pig airway smooth muscle organ bath. The following applies: 100 μM, rings contracted with 1 μM substance P, compared to vehicle. The class given is cell-based.
Series [9] deals with α6β3γ2 GABAAR. The following applies: at concentrations higher that 1 μM ref 27; cited from earlier work.
Series [10] is described as follows: Stability in mouse plasma. The class given is in vitro ADME.
Series [11] has as its system Ova S/C Balb/c mice. Briefly: Airway eosinophilia. The class given is in vivo, mouse.
Series [12] in a line: Single dose pharmacokinetic study in mice. Type of series: in vivo. To be noted: 5 mg/kg i.p. In short, it runs like this:
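Mice received a single 5 mg/kg i.p. dose of test compound in 10% DMSO, 40% propylene glycol and 50% PBS. Compound levels were followed over time in brain, lung and blood, with N = 3.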

Series [13] concerns Jurkat cells. Briefly: Automated patch-clamp electrophysiology for Jurkat cells. Type of series: cell-based, human. To be noted: in the presence of an EC3 concentration of GABA (0.3 μM).
The nature of series [14]: Metabolic stability in human S9 fraction. The class given is in vitro ADME. To be noted: 1 hour incubation.
Series [15] in a line: Metabolic stability in mouse S9 fraction. The class given is in vitro ADME. To be noted: 1 hour incubation.
In series [16] the target is α4β3γ2 GABAAR (Homo sapiens, UniProt P18507+P48169). To be noted: α4β3γ2 ref 27; cited from earlier work.
Sequence of α4β3γ2 GABAAR (P48169 36-554): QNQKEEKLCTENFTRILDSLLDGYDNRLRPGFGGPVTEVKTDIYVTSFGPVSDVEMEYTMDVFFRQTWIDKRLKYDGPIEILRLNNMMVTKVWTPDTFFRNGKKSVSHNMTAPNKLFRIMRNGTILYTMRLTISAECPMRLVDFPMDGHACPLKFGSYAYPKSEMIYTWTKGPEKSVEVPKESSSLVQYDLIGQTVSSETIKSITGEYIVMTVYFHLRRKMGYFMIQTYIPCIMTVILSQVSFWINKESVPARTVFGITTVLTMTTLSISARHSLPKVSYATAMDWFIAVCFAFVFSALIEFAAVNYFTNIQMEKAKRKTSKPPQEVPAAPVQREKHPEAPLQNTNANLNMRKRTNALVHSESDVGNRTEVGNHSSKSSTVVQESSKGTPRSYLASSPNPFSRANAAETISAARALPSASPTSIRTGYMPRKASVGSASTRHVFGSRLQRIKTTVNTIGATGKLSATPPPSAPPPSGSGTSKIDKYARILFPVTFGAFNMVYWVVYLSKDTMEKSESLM
Sequence of α4β3γ2 GABAAR (P28472 26-473 partner): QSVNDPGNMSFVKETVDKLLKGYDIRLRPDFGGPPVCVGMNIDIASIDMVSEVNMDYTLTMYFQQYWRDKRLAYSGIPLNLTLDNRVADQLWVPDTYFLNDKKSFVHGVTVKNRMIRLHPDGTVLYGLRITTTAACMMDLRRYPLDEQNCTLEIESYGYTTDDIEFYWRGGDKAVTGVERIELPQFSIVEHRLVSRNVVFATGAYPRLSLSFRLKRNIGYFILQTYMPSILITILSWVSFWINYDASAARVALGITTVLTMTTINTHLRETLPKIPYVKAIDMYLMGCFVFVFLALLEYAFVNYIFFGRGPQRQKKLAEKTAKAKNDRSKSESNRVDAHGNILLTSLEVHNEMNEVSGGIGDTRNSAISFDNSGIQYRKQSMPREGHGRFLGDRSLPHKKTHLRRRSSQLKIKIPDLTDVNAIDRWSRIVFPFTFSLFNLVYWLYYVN
Sequence of α4β3γ2 GABAAR (P18507 40-475): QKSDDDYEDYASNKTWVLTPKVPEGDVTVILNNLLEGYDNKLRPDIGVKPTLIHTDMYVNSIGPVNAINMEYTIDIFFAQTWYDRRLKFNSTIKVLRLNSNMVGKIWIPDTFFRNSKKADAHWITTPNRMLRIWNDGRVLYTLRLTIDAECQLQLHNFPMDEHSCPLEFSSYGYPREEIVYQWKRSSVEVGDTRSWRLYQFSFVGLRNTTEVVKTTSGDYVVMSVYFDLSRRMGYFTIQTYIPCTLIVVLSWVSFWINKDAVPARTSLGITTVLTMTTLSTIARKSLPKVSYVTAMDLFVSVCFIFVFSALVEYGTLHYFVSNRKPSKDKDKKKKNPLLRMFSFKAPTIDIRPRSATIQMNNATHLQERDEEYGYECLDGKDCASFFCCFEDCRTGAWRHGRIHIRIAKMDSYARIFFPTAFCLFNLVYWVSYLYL
Series [17] is described as follows: Metabolic stability in human liver microsomes. Type of series: in vitro ADME.

`NCCCC(=O)O` [GABA, reference compound]: the “IL-2 secretion” value in series [1] (1 nM) was “ineffective”; in series [1] (100 nM) it was “significantly reduced secretion of IL-2”. In addition, the “increase in [Ca2+]i” value in series [2] (150 mM) is recorded as “fully suppressed”. In addition, in [2] (Jurkat cells), the “concentration able to reduce the [Ca2+]i levels” value is reported as ≥ 30 mM.

Regarding `CN1C(=O)CN=C(c2ccccc2)c2cc(Cl)ccc21` [diazepam, reference compound], the “motor impairment on rotarod” value in series [3] (5 mg/kg i.p.) is on record as “induced significant motor impairment”.

Turning to `CCOC(=O)c1ncn2c1[C@@H]1CCCN1C(=O)c1cc(OC)ccc1-2` [XHE-III-74EE], the “blood concentration, continuous release by implanted minipumps” value in series [4] (implanted minipumps (Discussion)) is recorded as 27.2 ng/mL. Also, the “constant blood concentration at the day of AHR measurement” value in series [4] (implanted minipumps, 20 mg/kg/day for 7 days) was found to be 27.2 ± 2.7 ng/g. Besides, the cmax in series [4] (twice daily i.p. injection) was 216 ng/mL. Also, the “Mouse liver microsomes % remaining after 1 hour” value in series [5] (1 hour incubation) came to 86.3 ± 0.3%. The “predicted half-life” value is “several hours” in series [5] (mouse liver microsomes and S9 fraction); “several hours” in series [17] (human liver microsomes and S9 fraction). The “methacholine-induced AHR (sRaw), words” value in series [6] (20 mg/kg i.p. twice daily for 5 days) is listed as “reduced methacholine-induced AHR”; in series [6] (osmotic pump, 20 mg/kg daily for 7 days), “effective in reducing AHR at low concentrations of methacholine”; in series [6] (single i.p. 10 mg/kg, 40 minutes prior to analysis) it was “did not alter AHR”; in [6] (single i.p. 20 mg/kg, 40 minutes prior to analysis) it was “did not alter AHR”. For the same molecule, the figures for the “airway mucous metaplasia / mucin volume density” value in [7] (20 mg/kg i.p. injections daily for 5 days) and in series [7] (20 mg/kg/day via osmotic pump) were “did not significantly change airway mucous metaplasia” and “no change in airway mucous metaplasia”, respectively. Also, the “mucin production” value in series [7] (acute, single i.p. injection for 40 minutes) is given as “did not change mucin production”. Further, the “relaxation of airway smooth muscle contractile force” value in series [8] is “induced active relaxation”. In series [9], the “reported activity at α6β3γ2 GABAAR” value was “some activity”. Moreover, in series [10] (Table 1 of in vitro metabolic stability), the “Mouse plasma (stability; row prints no unit or time)” value was 92.6 ± 0.2. For the same molecule, the “stability in blood plasma” value in [10] (at least one hour) is given as “stable in blood plasma”. The “motor impairment on rotarod” value is recorded as “did not impair motorsensory coordination” in series [3] (5 mg/kg i.p.) and “did cause motor-impairing effects” in series [3] (40 mg/kg i.p.). The “airway eosinophilia” value is recorded as “not effective in reducing airway eosinophilia” in series [11] (20 mg/kg twice i.p. injection daily for 5 days); “no change in airway eosinophilia” in series [11] (20 mg/kg via osmotic pump); “not effective in reducing airway eosinophilia” in [11] (acute, single i.p. injection 20 mg/kg for 40 minutes). In addition, in [12], the “AUC in brain as % of the AUC in blood” value is 79%. For the same molecule, the “AUC in lung as % of the blood AUC” value in [12] was 60%. In series [12], the “Cmax in blood versus lung” value is listed as “roughly two times higher in blood than in lung”. For the same molecule, the Tmax in blood in series [12] is 10 min. Moreover, the Tmax in lung in series [12] was found to be 3 min. The molecule further showed a half-life in brain in [12] of 36.7 min. In series [12], this molecule registered a half-life in lung of 17.6 min. In addition, in [13], the GABA-induced current potentiation was 734%. In series [14], the “human S9 fraction % remaining after 1 hour” value is 95.6 ± 0.3%. Also, the “Mouse S9 fraction % remaining after 1 hour” value in [15] was determined as 98.4 ± 0.4%. Besides, in series [16], the “reported GABAAR subtype selectivity” value was “subtype-selective”. For the same molecule, the “IL-2 production” value in series [1] (under similar conditions, without supplemental GABA) is listed as “did not reduce IL-2 production”. Also, the “extent of inhibition of PMA/PHA-induced increases in [Ca2+]i” value in series [2] (Jurkat cells, Fluo-4) is reported as “partial inhibition”. For the same molecule, the IC50 in [2] (read-out: IC50, PMA/PHA-induced increase in [Ca2+]i, Jurkat cells, Fluo-4) is 24.3 ± 9.8 nM. The “human liver microsomes % remaining after 1 hour” value in series [17] (1 hour incubation) is 99.2 ± 0.15%.

Regarding `C[C@@H]1C[C@H]2[C@@H]3CCC4=CC(=O)C=C[C@]4(C)[C@@]3(F)[C@@H](O)C[C@]2(C)[C@@]1(O)C(=O)CO` [dexamethasone, reference compound], the “airway mucous metaplasia / mucin volume density” value in series [7] (single i.p. injection daily for 8 days, 4 mg/kg, p<0.01) is on record as “significantly decreased mucous metaplasia”. Moreover, in series [11] (4 mg/kg i.p. daily for 8 days), the “airway eosinophilia” value is “significantly decreased airway eosinophilia”.

(Values after paper PMC4899155 (Molecular pharmaceutics, 2016).)
